# Screening data: PubChem BioAssay, Broad Institute
# An excerpt weighted towards active compounds, which were near 2.2% of everything screened.
# dFosB act-1 = enhances mouse delta FosB homodimer DNA binding; P13346; AID 493131; actives 0.99% (n = 340,000); activation, % at 25 µM; purified delta FosB, TAMRA-CDK5 oligo fluorescence polarization; percent of positive-control signal above neutral wells;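 active means mean activation above about 17%, with every replicate also reaching it, limit read from the data, passing the limit was not always enough; inconclusive means only one of the two conditions met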
# Target sequence (P13346 whole entry, looked up): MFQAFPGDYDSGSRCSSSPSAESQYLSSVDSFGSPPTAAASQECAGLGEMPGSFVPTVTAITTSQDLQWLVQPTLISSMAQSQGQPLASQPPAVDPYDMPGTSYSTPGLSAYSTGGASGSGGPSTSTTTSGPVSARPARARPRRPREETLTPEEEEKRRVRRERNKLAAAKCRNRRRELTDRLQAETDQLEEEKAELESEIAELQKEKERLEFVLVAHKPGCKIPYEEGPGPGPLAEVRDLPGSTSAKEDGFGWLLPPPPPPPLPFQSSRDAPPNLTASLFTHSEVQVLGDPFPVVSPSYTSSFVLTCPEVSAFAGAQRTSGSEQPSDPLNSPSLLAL
# CAL PDZ FP-1 = inhibitors of human CAL PDZ peptide binding | Q9HD26 | purified CAL PDZ, TMR-peptide fluorescence polarization, 1 h | inhibition, % at 24.9 µM | actives 0.92% (n = 300,000);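 active means mean inhibition of at least 30% with at least half of replicates also reaching 30%; inconclusive means no clear call, values can overlap the other calls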;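 further: 0% = DMSO neutral control and 100% = excess unlabeled competitor peptide PRC23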
# Dyrk1A ADPGlo = blocks rat Dyrk1A kinase activity; Q63470; ADP-Glo luminescence, NFATc1 peptide; inhibition, % at 12.5 µM; actives 0.43% (n = 310,000); in the data active means inhibition above about 50%;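 further: plate controls were vehicle with enzyme for no effect and no enzyme for full effect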
# Rtt109 Vps75 = inhibitors of Candida albicans Rtt109/Vps75 histone acetyltransferase. inhibition, % at 34.9 µM. purified Rtt109/Vps75, ThioGlo CoA-SH fluorescence, 4 h. actives 0.16% (n = 330,000). AID 540336;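 active means inhibition of at least 50% in every replicate; inconclusive means best replicate reaches 50% inhibition but some replicates fall short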
# CAL PDZ FP-2 = human CAL PDZ-peptide interaction inhibition. Q9HD26. purified CAL PDZ, TMR-peptide fluorescence polarization, 1 h. inhibition, % at 20 µM. actives 0.02% (n = 330,000);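 active means highest replicate inhibition of at least 40%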;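 further: plate controls were DMSO neutral control wells for no effect and unlabeled competitor peptide control wells for full effect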
#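 Test system: tagged CAL PDZ domain / Buffer or medium: sodium phosphate/NaCl buffer pH 7.4 with TCEP, IgG, Thesit / Reagent: TMR-labelled reporter peptide T*-PRC34 bound in PDZ groove / Compound dosing: single point, 20 µM / Schedule: 1 h incubation at room temperature before polarization reading / Technique: fluorescence polarization (mP) / Benchmarks: unlabelled peptide, DMSO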
# CDK5 inh = blocks human CDK5/p35 kinase activity; inhibition, % at 10 µM; actives 0.01% (n = 330,000); Recombinant CDK5/p35, ADP-Glo luminescence, 60 min;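 active means highest replicate inhibition of at least 50% and at least 75% of replicates reaching 50%; inconclusive means only one of the two criteria met; inactive means both criteria failed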;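 further: plate controls were DMSO neutral control for no effect and GW8510 at 10 µM for full effect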
# dFosB act-2 = delta FosB (mouse) homodimer activation. shares compounds with dFosB act-1. purified delta FosB, TAMRA-CDK5 oligo fluorescence polarization; normalised: neutral wells 0, positive control 100. activation, % at 24.9 µM. 2,400 tested, under 10 active;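 active means highest replicate activation at or above 34% and every replicate reaching that threshold; inconclusive means meets only one of the two criteria; inactive means meets neither criterion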;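 further: higher polarization means more probe DNA bound by delta FosB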
# * = called active by the depositor; u = inconclusive; x = no result shown.
SMILES,dFosB act-1,CAL PDZ FP-1,Dyrk1A ADPGlo,Rtt109 Vps75,CAL PDZ FP-2,CDK5 inh,dFosB act-2
CCc1ccc(OCC(=O)NNC(=O)Cc2c(F)cccc2Cl)cc1,29*,-2,x,u,-2,1,-4
CC(C)Cc1nnc(NC(=O)c2ccncc2)s1,2,-2,2,-3,0,-1,x
COC(=O)c1c(NC(=O)Cn2cc([N+](=O)[O-])cn2)sc2c1CCC2,27*,2,-1,-4,-1,0,1
COc1ccc(OCC(O)CN2CCC(CN3C(=O)c4cccc5cccc(c45)C3=O)CC2)cc1 (stereo not given),45*,0,16,9,-1,1,2
COc1ccc(OCC(=O)Nc2cccc(S(=O)(=O)N(C)c3ccccc3)c2)c([N+](=O)[O-])c1,-6,0,-5,4,-2,-3,x
Cc1c(Cl)cccc1NC(=O)NCc1ccc(F)cc1,28*,-2,x,x,-3,-1,-3
COc1cc(/C=N\Nc2nc3ccccc3[nH]2)cc(OC)c1OC,16,-1,9,11,2,3,x
CNc1ccc(C(=O)OCC(=O)NCc2ccc3c(c2)OCO3)cc1[N+](=O)[O-],36*,-7,x,-10,0,-1,-1
Cc1cc(OCC(=O)N2CCC[C@@H]2C(=O)O)c2c(C)c(C)c(=O)oc2c1,-3,-3,-9,5,0,1,x
COc1cc(NC(=O)CCCn2c(=S)[nH]c3ccccc3c2=O)cc(OC)c1OC,-11,0,x,-2,-1,0,x
O=C(Nc1ccc(-c2nc3ccccc3[nH]2)cc1)c1ccc2c(c1)OCO2,58*,0,2,2,-3,0,-1
CCOc1ccc2nc(N(CCN(C)C)C(=O)c3cc4ccccc4cc3OC)sc2c1,48*,0,x,7,-4,x,8
COc1ccc(NC(=O)Nc2ccc(N3CCOCC3)c3nonc23)c(OC)c1,26*,x,-2,6,1,-3,4
COc1ccc([N+](=O)[O-])cc1Nc1ncnc2ccccc12,38*,0,-3,-14,-1,2,2
CCC1CCCCN1CCCNC(=O)c1ccc(/C=C2/Sc3ccccc3NC2=O)cc1 (stereo not given),38*,-13,10,12,-13,2,0
CCC(=O)N1CCc2cc(Br)cc(S(=O)(=O)N3CCCCCC3)c21,-9,-3,4,-3,-1,0,x
O=C(Cn1cc(C(=O)C2CC2)c2ccccc21)NCc1ccc2c(c1)OCO2,22*,-5,0,-5,-1,-1,5
CCn1c(C)nnc1SCC(=O)Nc1cccc(Cl)c1,1,x,2,-5,-2,-2,x
CNc1c(NS(=O)(=O)c2ccc(OC)cc2)c(=O)oc2ccccc12,31*,3,3,0,-1,-5,-5
O=C(N/N=C/c1ccc([N+](=O)[O-])o1)c1cc2c(ccc3ccccc32)o1,3,x,0,3,0,0,x
COc1cccc(-c2nnc(NC(=O)c3cccs3)s2)c1,34*,x,0,-7,-2,-1,1
CN(C)CCN(C(=O)c1ccc2ccccc2c1)c1nc2c(F)cc(F)cc2s1,36*,-2,x,-16,-3,x,7
Cc1ccccc1C(=O)NCC(=O)OCCCOC(=O)CNC(=O)c1ccccc1C,-5,1,1,3,-2,-2,x
CCN(C(=O)COC(=O)CCc1ccc(OC)cc1)c1c(N)n(Cc2ccccc2)c(=O)[nH]c1=O,42*,44*,-7,-16,-1,0,1
CC(Cl)C(=O)N1c2ccccc2CCc2ccccc21 (stereo not given),0,-4,1,-4,0,-1,x
SMILES,dFosB act-1,CAL PDZ FP-1,Dyrk1A ADPGlo,Rtt109 Vps75,CAL PDZ FP-2,CDK5 inh,dFosB act-2
COc1cc(/C=N/Nc2nc(Nc3ccccc3)nc(N3CCOCC3)n2)ccc1OC(=O)c1ccco1,54*,-6,-2,-1,-3,0,3
COc1ccc(Cn2c(=N)c(C(=O)NC3CCCCC3)cc3c(=O)n4ccccc4nc32)cc1,34*,2,x,5,-3,x,5
CC(=O)c1cn(-c2ccc(Cl)cc2)c(=O)n(Cc2ccc(Br)cc2)c1=O,27*,x,-1,-6,-1,1,1
CN(C)C=Nc1ncc2c3ccccc3n(CCN(C)C)c2c1C#N,33*,-1,17,13,-1,2,-3
COC(=O)c1c(NC(=O)CSc2ncnc3c2cnn3-c2ccccc2Cl)sc2c1CCCC2,-13,-8,2,-4,-1,0,x
COc1ccccc1CNS(=O)(=O)c1ccc(-n2cnnn2)c(OC)c1,-4,-4,5,1,0,1,x
O/N=C/c1cccc[n+]1CCCCCC[n+]1ccccc1/C=N/O,-5,19,15,-9,-1,-1,x
CC(=O)c1cccc(NC(=O)Cc2coc3cc4c(cc23)CCC4)c1,41*,-1,-2,-4,-3,-2,3
Cc1ccc(N(C)C(=O)CCS(=O)(=O)c2cc3c(cc2Cl)NC(=O)CO3)cc1,-6,x,0,3,-1,1,x
[N-]=[N+]=NC[C@H](c1ccccc1)N1CCN(Cc2ccccc2)CCC1=O,-2,5,5,-6,1,0,x
COc1ccc2nc(NC(C)=O)sc2c1,7,-7,27,7,-3,-2,x
CC1CN(C(=O)c2ccc(NS(=O)(=O)c3ccc(C(C)(C)C)cc3)cc2)CC(C)O1 (stereo not given),-15,0,16,11,-2,0,x
COc1ccc(NC(=O)Cn2nnc(-c3ccccc3NC(=O)C3CC3)n2)cc1,6,-2,0,-6,-1,-1,x
O=C(c1ccc(Cn2c(=S)[nH]c3ccc(Br)cc3c2=O)cc1)N1CCN(C2CCCCC2)CC1,31*,29,-7,1,-1,0,5
CS(=O)(=O)c1cccc(C(=O)OCC(=O)NC(=O)Nc2ccccc2F)c1,22*,x,3,-3,0,0,3
COC(=O)c1ccc(N2C(=O)C3CC(C)=C(C)CC3C2=O)cc1 (stereo not given),-1,3,0,2,0,-1,x
Cc1cc(O)c(-c2cc(C(=O)Nc3ccc(S(=O)(=O)N4CCOCC4)cc3)[nH]n2)cc1C,25*,-3,3,-4,-2,1,2
